Active and inactive are the calls of the source. No cut-off for these calls is given here.
Columns and labels:
[1] = test system: Transthyretin (Homo sapiens), P02766 [V50M]; test: Stabilization of TTR V30M mutant (unknown origin) expressed in Escherichia coli assessed as formation of TTR tetramer band formation at 40 to 100 mM after 4 mins by SDS-PAGE analysis based glutaraldehyde cross-linking assay
[2] = test system: Transthyretin (Homo sapiens), P02766 [V50M]; test: Inhibition of ANS binding to TTR V30M mutant (unknown origin) expressed in Escherichia coli assessed as increase in BC50 for ANS binding to TTR at 100 mM in presence of 150 mM Na+ by fluorescence-based assay
[3] = test system: Transthyretin (Homo sapiens), P02766 [V50M]; test: Inhibition of ANS binding to TTR V30M mutant (unknown origin) expressed in Escherichia coli assessed as increase in BC50 for ANS binding to TTR at 100 mM in presence of 150 mM K+ by fluorescence-based assay
[4] = test system: Transthyretin (Homo sapiens), P02766 [V50M]; test: Inhibition of TTR V30M mutant (unknown origin)-mediated amyloid fibril formation expressed in Escherichia coli assessed as amyloid fibril percentage at 0.2 mM after 4 days by thioflavin-T-fluorescence based assay (reference value: 100%); parameters: scale not given: the % may be the effect or the level left
Outline: (§1)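 Acid-driven aggregation: 2 μM E. coli-expressed V30M-TTR in 50 mM sodium acetate pH 4.2 held with compound at room temperature for 4 days. Stopped with 0.2 M Tris-HCl pH 8.0, then thioflavin-T added to 20 μM and fluorescence read at ex 440/em 484 nm. Values are amyloid fibril % relative to no-compound control.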

[5] = test system: Transthyretin (Homo sapiens), P02766 [V50M]; test: Inhibition of TTR V30M mutant (unknown origin)-mediated amyloid fibril formation expressed in Escherichia coli assessed as amyloid fibril percentage at 0.6 mM after 4 days by thioflavin-T-fluorescence based assay (reference value: 100%); parameters: scale not given: the % may be the effect or the level left; outline: as §1
[6] = test system: Transthyretin (Homo sapiens), P02766 [V50M]; test: Inhibition of TTR V30M mutant (unknown origin)-mediated amyloid fibril formation expressed in Escherichia coli assessed as amyloid fibril percentage at 10 mM after 4 days by thioflavin-T-fluorescence based assay (reference value: 100%); parameters: scale not given: the % may be the effect or the level left; outline: as §1
[7] = test system: Transthyretin (Homo sapiens), P02766 [V50M]; test: Stabilization of TTR V30M mutant (unknown origin) expressed in Escherichia coli assessed as formation of TTR tetramer band formation after 4 mins by SDS-PAGE analysis based glutaraldehyde cross-linking assay
[8] = test system: Transthyretin (Homo sapiens), P02766 [V50M]; test: Inhibition of ANS binding to TTR V30M mutant (unknown origin) expressed in Escherichia coli assessed as increase in BC50 for ANS binding to TTR at 10 mM in presence of 150 mM Na+ by fluorescence-based assay
[9] = test system: Transthyretin (Homo sapiens), P02766 [V50M]; test: Inhibition of ANS binding to TTR V30M mutant (unknown origin) expressed in Escherichia coli assessed as increase in BC50 for ANS binding to TTR at 10 mM in presence of 150 mM K+ by fluorescence-based assay
[10] = test system: Transthyretin (Homo sapiens), P02766 [V50M]; test: Potentiation of diflunisal-induced stabilization of TTR V30M mutant (unknown origin) expressed in Escherichia coli assessed as formation of TTR tetramer band formation at 5 mM after 4 mins by SDS-PAGE analysis based glutaraldehyde cross-linking assay relative to diflunisal alone
Outline: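 Glutaraldehyde 4 min at RT, borohydride quench, SDS-PAGE with silver stain, tetramer band quantified. Controls were pH 8.0 Tris buffer (positive) and pH 4.4 buffer without compound (negative).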

[11] = test system: Transthyretin (Homo sapiens), P02766 [V50M]; test: Stabilization of TTR V30M mutant (unknown origin) expressed in Escherichia coli assessed as formation of TTR tetramer band formation at 10 mM after 4 mins by SDS-PAGE analysis based glutaraldehyde cross-linking assay
[12] = test system: Transthyretin (Homo sapiens), P02766 [V50M]; test: Inhibition of TTR V30M mutant (unknown origin)-mediated amyloid fibril formation expressed in Escherichia coli assessed as amyloid fibril percentage at 0.5 uM after 4 days by thioflavin-T-fluorescence based assay (reference value: 100%); parameters: scale not given: the % may be the effect or the level left; outline: as §1
[13] = test system: Transthyretin (Homo sapiens), P02766 [V50M]; test: Inhibition of TTR V30M mutant (unknown origin)-mediated amyloid fibril formation expressed in Escherichia coli assessed as amyloid fibril percentage at 1.5 uM after 4 days by thioflavin-T-fluorescence based assay (reference value: 100%); parameters: scale not given: the % may be the effect or the level left; outline: as §1
[14] = test system: Transthyretin (Homo sapiens), P02766 [V50M]; test: Inhibition of TTR V30M mutant (unknown origin)-mediated amyloid fibril formation expressed in Escherichia coli assessed as amyloid fibril percentage at 5 uM after 4 days by thioflavin-T-fluorescence based assay (reference value: 100%); parameters: scale not given: the % may be the effect or the level left; outline: as §1
[15] = test system: Transthyretin (Homo sapiens), P02766 [V50M]; test: Stabilization of TTR V30M mutant (unknown origin) expressed in Escherichia coli assessed as formation of TTR tetramer band formation at 1 uM after 4 mins by SDS-PAGE analysis based glutaraldehyde cross-linking assay
[16] = test system: Transthyretin (Homo sapiens), P02766 [V50M]; test: Stabilization of TTR V30M mutant (unknown origin) expressed in Escherichia coli assessed as formation of TTR tetramer band formation at 2 uM after 4 mins by SDS-PAGE analysis based glutaraldehyde cross-linking assay

| Structure (SMILES) | Activity [1] | inhibition [2] | inhibition [3] | Activity [4] | Activity [5] | Activity [6] | Activity [7] | inhibition [8] | inhibition [9] | other results |
| --- | --- | --- | --- | --- | --- | --- | --- | --- | --- | --- |
| C1COCCOCCOCCO1 | Active | Active | Active | – | – | – | – | – | – | – |
| C1CCC2OCCOCCOC3CCCCC3OCCOCCOC2C1 (configuration not stated) | – | Active | – | 100% | 100% | 92% | – | Active | Active | – |
| O=C(O)c1cc(-c2ccc(F)cc2F)ccc1O | – | – | – | – | – | – | – | – | – | Activity [12]: 80%; Activity [13]: 35%; Activity [14]: 3.1%; Activity [15]: 15%; Activity [16]: 52% |
| C1COCCOCCOCCOCCO1 | Active | Active | Active | – | – | – | – | – | – | – |

Continued, in another order:

| Activity [1] | inhibition [2] | inhibition [3] | Activity [4] | Activity [5] | Activity [6] | Activity [7] | inhibition [8] | inhibition [9] | Structure (SMILES) | other results |
| --- | --- | --- | --- | --- | --- | --- | --- | --- | --- | --- |
| – | Active | – | 100% | 96% | 47% | Dose-dependent effect | Active | Active | c1ccc2c(c1)OCCOCCOCCOCCOCCO2 | – |
| – | Active | – | 99% | 92% | – | Dose-dependent effect | Active | Active | O=C(O)c1ccc2c(c1)OCCOCCOCCOCCOCCO2 | Activity [10]: Active; Activity [11]: 68% |

Source: ChEMBL document CHEMBL4411329, “Crown Ethers as Transthyretin Amyloidogenesis Inhibitors” (J Med Chem, 2019)
